Results on 4 molecules are retold here after ChEMBL document CHEMBL1687915, “Synthesis and biological evaluation of analogues of AKT (protein kinase B) inhibitor-IV” (J Med Chem, 2011).

Activity calls are given as the source filed them. No cut-off for these calls is given here. Where only a bound is given, the exact number is not on record here.

In one assay the test system is HeLa. The experiment in a line: Cytotoxicity in human HeLa cells assessed as luciferase activity after 24 hrs by CellTiter-Glo luminescent cell viability assay. The class given is functional, cell-based. In short, it runs like this:
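Viability of HeLa cells measured after 24 h of compound exposure by cellular ATP (firefly luciferase, CellTiter-Glo) over a dose-response range. IC50 derived from the curves, triplicate or more.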
(Cellular ATP, detected with luciferase, serves as a proxy for viable cell number.)

The nature of assay [1]: Cytotoxicity in human NHBE cells assessed as luciferase activity after 40 hrs by CellTiter-Glo luminescent cell viability assay. The class given is cell-based. In short, it runs like this: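 NHBE cells (passage 2, 2×10⁴ cells/cm²) grown on collagen-coated Transwell inserts, submerged for 5–7 days, then at air-liquid interface for a further 28 days (35 days total). Exposed to compound over a dose range, then viability read after 40 h as cellular ATP by CellTiter-Glo firefly luciferase. Triplicate or more.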

In assay [2] the test system is Mycolicibacterium fortuitum. The assay can be described thus: Antibacterial activity against 0.5 uM compound pretreated Mycobacterium fortuitum infected in human HeLa cells assessed as inhibition of bacterial replication. In kind it is functional, organism-based. Put shortly: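 HeLa cells seeded at 5×10^5/well in EMEM with 10% FBS overnight, 37 °C, 5% CO₂. Washed free of antibiotics, then infected with washed M. fortuitum in uptake buffer at MOI 5 for 24 h. After a warm DMEM wash, compound added at 0.5 μM in HeLa medium, with Triton X-100 (1%) and 0.1% DMSO controls. After 24 h more, cells lysed and plated for CFU on 7H11 agar. At least triplicate.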

Assay [3] in a line: Antiviral activity against Parainfluenza virus 5 expressing renilla luciferase infected in HeLa cells assessed as inhibition viral replication by luciferase based reporter gene assay. The class given is functional, cell-based. Put shortly:
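HeLa cells infected with 1 MOI of recombinant PIV5 carrying renilla luciferase between the HN and L genes, then incubated with compound. Cells harvested 1 day post infection and assayed for renilla luciferase. Screened first as singletons at 1 μM, then at 0.5 μM. IC50 taken from dose-response curves, at least triplicate.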
(In general: A reporter such as luciferase makes a cellular process visible.)

A short description of assay [4]: Inhibition of AKT -mediated FOXO1a nuclear export in human 786-O cells. In kind it is cell-based.
Assay [5] can be described thus: Antiproliferative activity against human 786-O cells. The class given is functional, cell-based. Conditions: 786-0.
The mark [6] stands for this setting: Homo sapiens, HeLa, 24 h, read-out: IC50.
Where [7] appears, read: Homo sapiens, NHBE, 40 h, read-out: IC50.
[8] abbreviates: Mammalian orthorubulavirus 5, HeLa, read-out: IC50.

In general, IC50 refers to the concentration at which inhibition is half-maximal.

For `CN(/C=C/c1n(-c2ccccc2)c2ccc(-c3nc4ccccc4s3)cc2[n+]1CCc1ccccc1)c1ccccc1.[I-]`, the half-maximal inhibitory concentration (IC50) in the assay on HeLa (setting [6]) is 620 nM; with HeLa (hela) it was “Dose-dependent effect”; in assay [1] (setting [7]) it was 5000 nM; in assay [1] (nhbe), “Dose-dependent effect”; in assay [3] (setting [8]), 590 nM; in assay [3] (hela), “Dose-dependent effect”. Further, in assay [2], the outcome was inactive.

For `CC[n+]1c(/C=C/N(C)c2ccccc2)n(-c2ccccc2)c2ccc(-c3nc4ccccc4s3)cc21`, the concentration for half-maximal inhibition (IC50) in the assay with HeLa (setting [6]) was 670 nM; in the assay on HeLa (hela) it was “Dose-dependent effect”; in assay [1] (setting [7]), 3180 nM; in assay [1] (nhbe), “Dose-dependent effect”; in assay [3] (setting [8]), 520 nM; in assay [3] (hela), “Dose-dependent effect”. The values for the 50% inhibitory concentration (IC50) in assay [4] and in assay [5] were 625 nM and under 1250 nM, respectively. Also, the result in assay [2] was inactive.

Take `CCCCCC[n+]1c(/C=C/N(C)c2ccccc2)n(-c2ccccc2)c2ccc(-c3nc4ccccc4s3)cc21.[I-]`: the IC50 with HeLa (setting [6]) is 420 nM; in the assay with HeLa (hela) it was “Dose-dependent effect”; in assay [1] (setting [7]) it was over 5000 nM; in assay [1] (nhbe) it was “Dose-dependent effect”; in assay [3] (setting [8]) it was 410 nM; in assay [3] (hela) it was “Dose-dependent effect”. Moreover, in assay [2], the result was inactive.

On to `CCCCCCCCCCCC[n+]1c(/C=C/N(C)c2ccccc2)n(-c2ccccc2)c2ccc(-c3nc4ccccc4s3)cc21.[I-]`, for which the IC50 was 440 nM in the assay on HeLa (setting [6]); “Dose-dependent effect” in the assay on HeLa (hela); over 5000 nM in assay [1] (setting [7]); “Dose-dependent effect” in assay [1] (nhbe); 250 nM in assay [3] (setting [8]); “Dose-dependent effect” in assay [3] (hela). The outcome in assay [2] was inactive.
